Measured values as given in ChEMBL document CHEMBL3856288, “Amidate Prodrugs of Deoxythreosyl Nucleoside Phosphonates as Dual Inhibitors of HIV and HBV Replication” (J Med Chem, 2016).

Key:
[1] = test system: Human immunodeficiency virus 1; assay: Antiviral activity against HIV1 3B infected in human MT4 cells assessed as protection against virus-induced cytopathic effect after 5 days by MTT assay; format: functional, cell-based; settings: Human immunodeficiency virus 1, 3B, MT4, 120 h
[2] = Antiviral activity against HIV2 ROD infected in human MT4 cells assessed as protection against virus-induced cytopathic effect after 5 days by MTT assay; format: functional, cell-based, Human immunodeficiency virus type 2 (ISOLATE ROD); settings: Human immunodeficiency virus 2, MT4, 120 h
[3] = Cytotoxicity against human MT4 cells assessed as decrease in cell viability after 5 days by MTT assay; format: toxicity, cell-based
[4] = Selectivity index, ratio of CC50 for human MT4 cells to EC50 for HIV1 3B infected in human MT4 cells; format: toxicity, cell-based; settings: read-out: Ratio CC50/EC50
[5] = Selectivity index, ratio of CC50 for human MT4 cells to EC50 for HIV2 ROD infected in human MT4 cells; format: toxicity, cell-based; settings: read-out: Ratio CC50/EC50
Hepatitis B virus [6] = assay: Antiviral activity against HBV ayw1 infected in human HepG2(2.2.15) cells assessed as reduction in viral replication by measuring extracellular viral DNA copy number after 6 days by real-time qPCR method; format: functional, cell-based; settings: ayw1, HepG2 2.2.15, 144 h
Procedure, shortened: (§1)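 HepG2 2.2.15 cells (stable line carrying two copies of the HBV ayw1 genome) were seeded at 1.5 × 10^4 cells/well in DMEM with 2% FBS and G418. After 16−24 h, compound was added in triplicate, and medium plus compound was renewed on day 3. On day 6, supernatant was Pronase-treated and extracellular HBV DNA was quantified by TaqMan qPCR against an HBV DNA standard curve to give EC50/EC90. Cell viability was read by MTS uptake to give CC50.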

[7] = Cytotoxicity against human HepG2(2.2.15) cells assessed as reduction in cell viability by MTS assay; format: toxicity, cell-based; procedure, shortened: as §1
[8] = Selectivity ratio of CC50 for human HepG2(2.2.15) cells to EC50 for reduction in HBV ayw1 extracellular DNA copy number; settings: read-out: Ratio CC50/EC50
Procedure, shortened: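 HepG2 2.2.15 cells (two HBV ayw1 genome copies), 1.5 × 10^4 cells/well in DMEM with 2% FBS and G418; compound dosed in triplicate and medium renewed on day 3. On day 6, Pronase-treated supernatant HBV DNA measured by TaqMan qPCR against a standard curve, giving EC50. MTS uptake gave CC50, and the ratio was calculated from these.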

[9] = Drug level in pH 8 phosphate buffer treated with 1'alpha-(Adenin-9-yl)-2'-deoxy-3'-O-{[N-(diisoamyl-L-aspartate)](phenoxy)methylphosphonoamidate}-L-threose at 2 mg measured every 30 mins for 14 hrs by RP-HPLC/mass spectra analysis
[10] = Drug level in acetone-d6/pH 7.6 Trizma buffer treated with 1'alpha-(Adenin-9-yl)-2'-deoxy-3'-O-{[N-(diisoamyl-L-aspartate)](phenoxy)methylphosphonoamidate}-L-threose assessed as baker's yeast carboxypeptidase Y-mediated compound formation at 1 mg after 3 hrs by RP-HPLC/mass spectra analysis; format: ADME; settings: saccharomyces cerevisiae, in vitro, pH 7.6, 3 h
Hepatitis B virus [11] = assay: Antiviral activity against HBV ayw1 infected in human HepG2(2.2.15) cells assessed as reduction in viral replication by measuring intracellular viral DNA copy number after 6 days by real-time qPCR method; format: functional, cell-based; settings: ayw1, HepG2 2.2.15, 144 h
Procedure, shortened: (§2)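 The protocol was the same as the primary HepG2 2.2.15 assay (triplicate dosing, medium plus compound renewed on day 3, 6-day course). At the end, total intracellular DNA was isolated from the cells and HBV DNA copy number was measured by TaqMan qPCR to give EC50/EC90. CC50 came from MTS viability, and SI was taken as CC50/EC50.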

[12] = Selectivity ratio of CC50 for human HepG2(2.2.15) cells to EC50 for reduction in HBV ayw1 intracellular DNA copy number; format: ADME, cell-based; settings: read-out: Ratio CC50/EC50; procedure, shortened: as §2
[13] = Half life in human liver S9 fraction at 100 uM by HPLC-UV method; format: ADME, subcellular
Procedure, shortened: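 Incubation started by adding human liver S9 fraction (4 mg/mL) at 37 °C; aliquots at 0, 10, 20, 30, 60 min quenched in acetonitrile, centrifuged, supernatant analysed by C18 HPLC with UV at 260 nm; parent peak area versus time 0 gave percent remaining and half-life.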

[14] = Half life in human liver microsomes at 0.1 uM in presence of NADPH-regenerating system by HPLC MS/MS method; format: ADME
Procedure, shortened: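 Pooled liver microsomes preincubated 10 min at 37 °C with NADPH-regenerating system (1 mM NADP, 5 mM G6P, 1 U/mL G6PDHase) in phosphate buffer pH 7.4, 3 mM MgCl2, 1 mM EDTA; compound added at 0.1 μM final; samples at 0, 15, 30, 45, 60 min quenched in acetonitrile/methanol, analysed by HPLC MS/MS.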

[15] = test system: Human immunodeficiency virus 1; assay: Antiviral activity against HIV1 3B infected in human MT2 cells assessed as protection against virus-induced cytopathic effect after 5 days by XTT assay; format: functional, cell-based; settings: Human immunodeficiency virus 1, 3B, MT2, 120 h

| Structure (SMILES) | EC50 [1] | EC50 [2] | CC50 at 120 h [3] | selectivity ratio [4] | selectivity ratio [5] | EC50 (Hepatitis B virus [6]) | EC90 (Hepatitis B virus [6]) | CC50 [7] | selectivity ratio [8] | Drug metabolism [9] | Drug metabolism [10] | EC50 (Hepatitis B virus [11]) | EC90 (Hepatitis B virus [11]) | selectivity ratio [12] | half-life at 100 µM [13] | half-life at 0.1 µM [14] | EC50 [15] |
| --- | --- | --- | --- | --- | --- | --- | --- | --- | --- | --- | --- | --- | --- | --- | --- | --- | --- |
| Cc1cn([C@H]2C[C@@H](OCP(=O)(N[C@@H](CC(=O)OCCC(C)C)C(=O)OCCC(C)C)Oc3ccccc3)CO2)c(=O)[nH]c1=O (stereo partly drawn) | 0.0173 µM | 0.011 µM | 42.2 µM | 2350 | 3860 | 0.25 µM | > 100 µM | 34 µM | 136 |  |  |  |  |  |  |  |  |
| Nc1ccn([C@H]2C[C@@H](OCP(=O)(O)O)CO2)c(=O)n1 | > 343 µM | > 343 µM | > 343 µM |  |  | > 100 µM | > 100 µM | > 100 µM |  |  |  |  |  |  |  |  |  |
| CC(C)OC(=O)[C@H](C)NP(=O)(CO[C@H]1CO[C@@H](n2ccc(N)nc2=O)C1)Oc1ccccc1 (stereo partly drawn) | > 160 µM | > 160 µM | > 160 µM |  |  | 47.9 µM |  | > 100 µM | > 2 |  |  |  |  |  |  |  |  |
| Nc1ncnc2c1ncn2[C@H]1C[C@@H](OCP(=O)(O)O)CO1 | 4.69 µM | 5.23 µM | ≥ 315 µM | ≥ 67 | ≥ 60 | 0.5 µM |  | > 100 µM | > 200 |  |  |  |  |  |  |  |  |
| Cc1cn([C@H]2C[C@@H](OCP(=O)(O)O)CO2)c(=O)[nH]c1=O | 27.1 µM | 23.6 µM | 297 µM | 11 | 13 | 40.2 µM |  | > 100 µM | > 2.49 |  |  |  |  |  |  |  |  |
| CC(C)CCOC(=O)C[C@H](NP(=O)(O)CO[C@H]1CO[C@@H](n2cnc3c(N)ncnc32)C1)C(=O)OCCC(C)C |  |  |  |  |  |  |  |  |  | Metabolite detected |  |  |  |  |  |  |  |
| CC(C)OC(=O)[C@H](C)NP(=O)(CO[C@H]1CO[C@@H](n2cnc3c(=O)[nH]c(N)nc32)C1)Oc1ccccc1 (stereo partly drawn) | > 112 µM | > 112 µM | ≥ 112 µM |  |  | > 100 µM | > 100 µM | > 100 µM |  |  |  |  |  |  |  |  |  |
| CC(C)CCOC(=O)C[C@H](NP(=O)(O)CO[C@H]1CO[C@@H](n2cnc3c(N)ncnc32)C1)C(=O)O |  |  |  |  |  |  |  |  |  |  | Metabolite_Detected |  |  |  |  |  |  |
| CC(C)OC(=O)[C@H](C)NP(=O)(CO[C@H]1CO[C@@H](n2cnc3c(=O)[nH]c(N)nc32)C1)N[C@@H](C)C(=O)OC(C)C | > 97.6 µM | > 97.6 µM | ≥ 97.6 µM |  |  | > 100 µM | > 100 µM | > 100 µM |  |  |  |  |  |  |  |  |  |
| CCCOC(=O)[C@H](Cc1ccccc1)NP(=O)(CO[C@H]1CO[C@@H](n2cnc3c(=O)[nH]c(N)nc32)C1)N[C@@H](Cc1ccccc1)C(=O)OCCC | > 62 µM | > 62 µM | > 62 µM |  |  | > 100 µM |  | > 100 µM |  |  |  |  |  |  |  |  |  |
| Cc1cn([C@H]2C[C@@H](OCP(=O)(N[C@@H](C)C(=O)OC(C)C)Oc3ccccc3)CO2)c(=O)[nH]c1=O (stereo partly drawn) | 0.565 µM | 0.424 µM | 127 µM | 223 | 295 | 0.26 µM | > 10 µM | > 100 µM | > 38 |  |  |  |  |  |  |  |  |
| CCCOC(=O)[C@H](Cc1ccccc1)NP(=O)(CO[C@H]1CO[C@@H](n2cnc3c(N)ncnc32)C1)N[C@@H](Cc1ccccc1)C(=O)OCCC | 0.0033 µM | 0.002 µM | 1.12 µM | 347 | 570 | 0.01 µM | 4.2 µM | > 10 µM | > 1000 |  |  | 0.03 µM | 6.37 µM | > 3330 | < 10 min | 7 min |  |
| CC(C)OC(=O)[C@H](C)NP(=O)(CO[C@H]1CO[C@@H](n2ccc(N)nc2=O)C1)N[C@@H](C)C(=O)OC(C)C | > 193 µM | > 193 µM | ≥ 193 µM |  |  | > 100 µM | > 100 µM | > 100 µM |  |  |  |  |  |  |  |  |  |
| CC(C)OC(=O)[C@H](C)NP(=O)(CO[C@H]1CO[C@@H](n2cnc3c(N)ncnc32)C1)Oc1ccccc1 (stereo partly drawn) | 0.103 µM | 0.0535 µM | 61.8 µM | 597 | 1150 | 0.03 µM | > 10 µM | > 10 µM | > 333 |  |  |  |  |  | > 60 min | > 60 min |  |
| CCCOC(=O)[C@H](Cc1ccccc1)NP(=O)(CO[C@H]1CO[C@@H](n2cc(C)c(=O)[nH]c2=O)C1)N[C@@H](Cc1ccccc1)C(=O)OCCC | 0.0292 µM | 0.0204 µM | 56.6 µM | 1970 | 2780 | 0.28 µM | > 10 µM | > 10 µM | > 36 |  |  |  |  |  |  |  |  |
| C[C@H](Cn1cnc2c(N)ncnc21)OCP(=O)(O)O [TENOFOVIR ANHYDROUS] |  |  |  |  |  |  |  |  |  |  |  |  |  |  |  |  | 5 µM |
| Nc1nc2c(ncn2[C@H]2C[C@@H](OCP(=O)(O)O)CO2)c(=O)[nH]1 | > 302 µM | > 302 µM | > 302 µM |  |  | > 100 µM | > 100 µM | > 100 µM |  |  |  |  |  |  |  |  |  |
| Nc1ccn([C@@H]2CS[C@H](CO)O2)c(=O)n1 [LAMIVUDINE] |  |  | > 87.2 µM | > 39 | > 10 | 0.01 µM | > 2 µM | > 2 µM | > 200 |  |  | < 0.01 µM | > 2 µM | > 254 |  |  |  |
| Nc1ncnc2c1ncn2[C@@H]1OC[C@H](OCP(=O)(O)O)[C@H]1F | ≥ 222 µM | ≥ 214 µM | 262 µM |  |  | 79.6 µM | > 100 µM | > 100 µM |  |  |  |  |  |  |  |  |  |
